{"source": "ChEMBL document CHEMBL5661977", "about": "“BI 6727, a Polo-like kinase inhibitor with improved pharmacokinetic profile and broad antitumor activity” (Clin Cancer Res, 2009)", "key": {"HL-60": {"test_system": "HL-60", "test": "Antimitotic activity against human HL-60 cells assessed as inhibition of cell proliferation incubated for 72 hrs by Alamar blue based fluorescence spectrophotometric analysis", "format": "functional", "settings": "HL-60, 72 h", "in_short": "(§1)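 Cancer cell lines were cultured per supplier instructions and exposed to various inhibitor concentrations for 72 h. Growth was read as Alamar blue conversion by fluorescence. EC50 (50% growth inhibition) was extrapolated from the dose-response curve fit.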"}, "THP-1": {"test_system": "THP-1", "test": "Antimitotic activity against human THP-1 cells assessed as inhibition of cell proliferation incubated for 72 hrs by Alamar blue based fluorescence spectrophotometric analysis", "format": "functional", "settings": "THP-1, 72 h", "in_short": "as §1"}, "NCI-H460 [1]": {"test_system": "NCI-H460", "test": "Antimitotic activity against human NCI-H460 cells assessed as histone H3 phosphoserine 10 level at 100 nmol/L incubated for 24 hrs by immunofluorescence analysis", "format": "functional, cell-based", "in_short": "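NCI-H460 cells on chamber slides were treated next day for 24 h with inhibitor or 0.1% DMSO vehicle. They were fixed and permeabilized with 4% formaldehyde/Triton X-100 for 5 min at RT, then stained with anti-tubulin and anti-phospho-Ser10 histone H3 (1:500 in PBS/2% BSA) plus DAPI 0.05 µg/mL. Imaged by fluorescence microscopy.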"}, "NCI-H460 [2]": {"test_system": "NCI-H460", "test": "Antimitotic activity against human NCI-H460 cells assessed as cell cycle block in G2-M phase measuring by accumulation of 4N DNA content at 100 nmol/L incubated for 24 hrs by PI staining based flow cytometric analysis", "format": "functional", "in_short": "(§2)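 Log-phase NCI-H460 cells were treated with 0.1% DMSO or inhibitor (dose series for 24 h; 100 nmol/L time course at 0, 24, 48, 72 h). Cells were fixed in 80% ethanol, permeabilized with 0.25% Triton X-100 for 5 min, then given 0.1% RNase plus 10 µg/mL propidium iodide for 20 min at RT. DNA content was read by flow cytometry.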"}, "NCI-H460 [3]": {"test_system": "NCI-H460", "test": "Antimitotic activity against human NCI-H460 cells assessed as increase in the sub-G1 phase at 100 nmol/L incubated for 48 hrs by PI staining based flow cytometric analysis", "format": "functional, cell-based", "in_short": "as §2"}, "[4]": {"test": "Volume of distribution at steady state in Wistar rat at 10 mg/kg, iv by HPLC-MS/MS analysis", "format": "ADME, organism-based", "settings": "in vivo, read-out: Vdss", "in_short": "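Male Wistar Crl:WI (Han) rats, n = 4, given a single 5-min i.v. infusion. BI 6727 measured in EDTA plasma at various times after the infusion started, by HPLC-MS/MS with internal standard. Parameters came from noncompartmental analysis. Terminal half-life was taken from the last two time points after i.v. dosing.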"}, "[5]": {"test": "Cmax in Wistar rat at 30 mg/kg, po by HPLC-MS/MS analysis", "format": "ADME, organism-based", "settings": "in vivo", "in_short": "(§3)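 Single oral gavage of BI 6727 suspended in 0.5% hydroxyethyl-cellulose (10 mL/kg) to female nude mice or male Wistar rats. EDTA plasma levels measured over time by HPLC-MS/MS with internal standard. AUC0-24 by trapezoidal rule. Parameters from noncompartmental analysis.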"}, "[6]": {"test": "Tmax in Wistar rat at 30 mg/kg, po by HPLC-MS/MS analysis", "format": "ADME, organism-based", "settings": "in vivo", "in_short": "as §3"}, "[7]": {"test": "Clearance in BomTac:NMRI-Foxn1nu mouse at 35 mg/kg, iv by HPLC-MS/MS analysis", "format": "ADME, organism-based", "settings": "in vivo", "in_short": "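Female nude mice, n = 3, single i.v. dose (vehicle 0.1 N HCl diluted with 0.9% NaCl, 10 mL/kg). BI 6727 measured in EDTA plasma at several times by HPLC-MS/MS with internal standard. Parameters came from noncompartmental analysis. Terminal half-life was taken from the last two time points after i.v. dosing.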"}, "[8]": {"test": "Tmax in BomTac:NMRI-Foxn1nu mouse at 50 mg/kg, po by HPLC-MS/MS analysis", "format": "ADME, organism-based", "settings": "in vivo", "in_short": "as §3"}, "HCT-116 [9]": {"test_system": "HCT-116", "test": "Antitumor activity against human HCT-116 cells xenografted in BomTac:NMRI-Foxn1nu mouse assessed as T/C at 20 mg/kg, iv administered twice a week upto 6 weeks relative to control", "format": "functional", "in_short": "(§4)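 Female nude mice bore s.c. HCT 116 (2×10^6 cells), NCI-H460 (1×10^6 cells) or serially transplanted CXB1 tumor pieces. At ~50–100 mm³, mice were randomized into groups of 10 and dosed i.v. (0.1 N HCl/saline) or by gavage (0.5% hydroxyethyl-cellulose) at 10 mL/kg. Calipers read thrice weekly, volume = length×width²×π/6. T/C from median volumes on the last day.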"}, "HCT-116 [10]": {"test_system": "HCT-116", "test": "Antitumor activity against human HCT-116 cells xenografted in BomTac:NMRI-Foxn1nu mouse assessed as T/C at 15 mg/kg, iv administered twice a week upto 6 weeks relative to control", "format": "functional", "in_short": "as §4"}, "HCT-116 [11]": {"test_system": "HCT-116", "test": "Antitumor activity against human HCT-116 cells xenografted in BomTac:NMRI-Foxn1nu mouse assessed as T/C at 30 mg/kg, iv administered once a week upto 6 weeks relative to control", "format": "functional", "in_short": "as §4"}, "[12]": {"test": "AUC (0 to 24 hrs) in human HCT-116 cells xenografted in BomTac:NMRI-Foxn1nu mouse at 25 mg/kg, iv administered twice a week upto 6 weeks by HPLC-MS/MS analysis", "format": "ADME, organism-based", "settings": "in vivo, 1008 h"}, "[13]": {"test": "AUC (0 to 24 hrs) in human HCT-116 cells xenografted in BomTac:NMRI-Foxn1nu mouse at 20 mg/kg, iv administered once a week upto 6 weeks by HPLC-MS/MS analysis", "format": "ADME, organism-based", "settings": "in vivo, 1008 h"}, "[14]": {"test": "AUC (0 to 24 hrs) in human HCT-116 cells xenografted in BomTac:NMRI-Foxn1nu mouse at 7 mg/kg, po administered daily upto 6 weeks by HPLC-MS/MS analysis", "format": "ADME, organism-based", "settings": "in vivo, 1008 h"}, "[15]": {"test": "AUC (0 to 24 hrs) in human NCI-H460 cells xenografted in BomTac:NMRI-Foxn1nu mouse at 70 mg/kg, po administered once a week upto 6 weeks by HPLC-MS/MS analysis", "format": "ADME, organism-based", "settings": "in vivo, 1008 h"}, "[16]": {"test": "AUC (0 to 24 hrs) in human NCI-H460 cells xenografted in BomTac:NMRI-Foxn1nu mouse at 10 mg/kg, po administered daily upto 6 weeks by HPLC-MS/MS analysis", "format": "ADME, organism-based", "settings": "in vivo, 1008 h"}, "HCT-116 [17]": {"test_system": "HCT-116", "test": "Antitumor activity against human HCT-116 cells xenografted in BomTac:NMRI-Foxn1nu mouse assessed as tumor regression at 15 mg/kg, iv administered twice a week on consecutive days", "format": "functional, organism-based", "in_short": "as §4"}, "HCT-116 [18]": {"test_system": "HCT-116", "test": "Antitumor activity against human HCT-116 cells xenografted in BomTac:NMRI-Foxn1nu mouse assessed as […] in tumor size at 20 mg/kg, iv administered twice a week on consecutive days", "format": "functional, organism-based"}, "HCT-116 [19]": {"test_system": "HCT-116", "test": "Antitumor activity against human HCT-116 cells xenografted in BomTac:NMRI-Foxn1nu mouse assessed as early apoptosis at 40 mg/kg, iv 24 hrs after administration by tunel staining based immunohistochemistry analysis", "format": "functional, organism-based", "in_short": "(§5)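 Female nude mice bore s.c. HCT 116 tumors (~200 mm³) and received a single i.v. 40 mg/kg dose or vehicle (n=3 per group per time). Tumor, small intestine and large intestine were taken at 6, 24 and 48 h. Frozen sections were stained for pSer10 histone H3 (immunoperoxidase) or by TUNEL. Positive area was calculated as % of tumor cell area; Student's t test.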"}, "HCT-116 [20]": {"test_system": "HCT-116", "test": "Antitumor activity against human HCT-116 cells xenografted in BomTac:NMRI-Foxn1nu mouse assessed as mitotic index in large intestine at 40 mg/kg, iv", "format": "functional, organism-based", "in_short": "as §5"}}, "note": "Active and inactive are the calls of the source. The rule behind the calls is not given here."}
{"smiles": "CC[C@@H]1C(=O)N(C)c2cnc(Nc3ccc(C(=O)N[C@H]4CC[C@H](N5CCN(CC6CC6)CC5)CC4)cc3OC)nc2N1C(C)C", "note": "[VOLASERTIB]", "values": [{"measurement": "EC50", "setting": "HL-60", "result": 32, "unit": "nM"}, {"measurement": "EC50", "setting": "THP-1", "result": 36, "unit": "nM"}, {"measurement": "Activity", "setting": "NCI-H460 [1]", "result": "Active"}, {"measurement": "Activity", "setting": "NCI-H460 [2]", "result": "Active"}, {"measurement": "Activity", "setting": "NCI-H460 [3]", "result": "Active"}, {"measurement": "Vd", "setting": "[4]", "result": 22, "unit": "L/kg"}, {"measurement": "Cmax", "setting": "[5]", "result": 2200, "unit": "nM"}, {"measurement": "Tmax", "setting": "[6]", "result": 6.7, "unit": "h"}, {"measurement": "clearance", "setting": "[7]", "result": 10, "unit": "mL/min/kg"}, {"measurement": "Tmax", "setting": "[8]", "result": 1.7, "unit": "h"}, {"measurement": "T/C", "setting": "HCT-116 [9]", "result": 1, "unit": "%"}, {"measurement": "T/C", "setting": "HCT-116 [10]", "result": 1, "unit": "%"}, {"measurement": "T/C", "setting": "HCT-116 [11]", "result": 3, "unit": "%"}, {"measurement": "AUC", "setting": "[12]", "result": 75, "unit": "µM·h"}, {"measurement": "AUC", "setting": "[13]", "result": 40, "unit": "µM·h"}, {"measurement": "AUC", "setting": "[14]", "result": 44, "unit": "µM·h"}, {"measurement": "AUC", "setting": "[15]", "result": 58, "unit": "µM·h"}, {"measurement": "AUC", "setting": "[16]", "result": 61, "unit": "µM·h"}, {"measurement": "Activity", "setting": "HCT-116 [17]", "result": "Active"}, {"measurement": "Activity", "setting": "HCT-116 [18]", "result": "Active"}, {"measurement": "Activity", "setting": "HCT-116 [19]", "result": "Active"}, {"measurement": "Activity", "setting": "HCT-116 [20]", "result": "inactive"}]}
